Screening results from PubChem BioAssay.
The entries come from a sample that favours hits as a whole.
CHOP inh: inhibitors of CHOP induction in ER stress response; CHO-K1 CHOP-promoter luciferase, tunicamycin-induced, 15-18 h; inhibition, % at 10 µM; 220,000 tested, 3.8% active; AID 2732;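 active means compounds that reduced the stress-induced luciferase reporter signal by more than about 70% of percent inhibition, limit read from the data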;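 further: 0% = tunicamycin plus vehicle and 100% = wells without tunicamycin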
PvdQ acylase: P. aeruginosa PvdQ acylase inhibition; purified PvdQ acylase, fluorescence plate reader; AID 488965; 340,000 tested, 0.063% active; inhibition, % at 10 µM; in the data active means inhibition above about 30%, passing the limit was not always enough;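 further: 0% = vehicle neutral wells and 100% = reference inhibitor wells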
UPR CHOP act: apoptotic UPR (CHOP) activation; CHO-CHOP luciferase reporter, luminescence; percent of tunicamycin response over DMSO baseline; activation, % at 10 µM; 330,000 tested, 0.34% active;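 active means at 10 µM dose, activation of 40% or more, normalized to positive control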;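 further: 100% = tunicamycin at 10 µg/mL and 0% = DMSO alone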
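measured by = luciferase luminescence | assay system = CHO-CHOP cells, stable luciferase reporter of PERK-eIF2a-CHOP signalling | amount = 500 reporter cells seeded per well | timing = 6 h compound exposure at 37 °C after overnight seeding | controls = positive tunicamycin 10 µg/mL, negative DMSO alone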
XBP1 UPR activ: adaptive UPR (XBP1) activation; CHO-XBP1 luciferase reporter, IRE1-XBP1 UPR activation, luminescence; percent of tunicamycin response, DMSO as zero; activation, % at 20 µM; 330,000 tested, 0.33% active; AID 463104;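 active means versus positive control, 20 µM dose yields 30% or more activation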;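 further: 100% = tunicamycin at 10 µg/mL and 0% = DMSO only wells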
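Material: CHO-XBP1 cells stably carrying IRE1-XBP1-driven luciferase reporter / Amount: 1000 cells per well / Compound: 20 µM, 1% DMSO / Times: 6 h treatment, 37 °C / Detection: luciferase luminescence / Measure: % activation of reporter signal versus tunicamycin and DMSO controls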
UPR XBP1 confirm: adaptive UPR (XBP1) activation, confirmed; shares compounds with XBP1 UPR activ; CHO-XBP1 IRE1-XBP1 luciferase reporter, luminescence; activation, % at 20 µM; 1,000 tested, 63% active;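 active means reporter signal at least 30% of the positive control's activation in two or more of four replicate wells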;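 further: plate controls were DMSO negative control for no effect and tunicamycin 10 µg/mL positive control for full effect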
Active calls of the source: *; nt = no result given; ! = repeats disagree.

SMILES	CHOP inh	PvdQ acylase	UPR CHOP act	XBP1 UPR activ	UPR XBP1 confirm
CCn1c(C(=O)N2CCC(C(=O)N3CCC4(CC3)OCCO4)CC2)cc2sccc21	39	-5	-2	1	nt
Cc1ccc(-n2c(O)c(/C=N/c3ncc(Br)cc3Br)c(=O)[nH]c2=O)cc1	74*	-8	3	31*	52*
CCN(CC)c1ccc(N=Cc2c(O)n(Cc3ccccc3)c(=O)[nH]c2=O)cc1	96*!	-10	8	31*	35*!
CC(C)C12CN3CCN(CC(C3)C1O)C2 (centres undefined)	-18	0	0	-1	nt
Cc1cccc(-n2c(O)c(C=Nc3ccc(Br)cn3)c(=O)[nH]c2=O)c1	10	-3	1	-2	nt
CC(NCc1ccccc1C(F)(F)F)C(O)c1ccccc1 (centres undefined)	13	-6	2	-1	nt
CCN(CC)c1ccc(/C=C/[N+](=O)[O-])cc1	-78	-7	14	112*	76*
